# Source: PubChem BioAssay
# ABCB6 inh 2 – ABCB6 transporter inhibitors, primary screen, K562-ABCB6 cells, flow cytometry, MLPCN library; AID 602162, 2011; 360,000 tested, 0.19% active; ATP-binding cassette sub-family B member 6 (Homo sapiens), Q9NP58; K562-ABCB6 porphyrin accumulation, 1 h; stronger effect = lower value; fluorescence ratio to DMSO, % at 10 µM;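 active = fluorescence ratio to DMSO below 75%, the collection mean minus 3 SD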;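 also: signal is porphyrin accumulated inside mitochondria; 100% equals median channel fluorescence of DMSO control wells; lower ratio means ABCB6 inhibition with less porphyrin fluorescence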
# STAT3 activator – IL-6 driven STAT3 reporter potentiators, primary screen, U3A cells, luciferase, luminescence, MLSCN library; IL-6 STAT3-luciferase reporter; 100% = signal with IL-6 EC80 alone; activation (% of control), % at 5.6 µM; 190,000 tested, 0.91% active; AID 871, 2007;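 active = activation above the screen-wide mean of compound activation plus 3 SD, cut at about 130% in these data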;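 also: 0% = background luminescence of wells with medium and substrate only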
#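 Assay system – human STAT1-deficient U3A cells with stable STAT3-luciferase reporter · Also added – IL-6 (33 ng/mL) · Schedule – compound 1 h, then IL-6 6 h at 37 °C · Technique – reporter luminescence signal · Evaluation – % activation versus median of IL-6-stimulated wells · Benchmarks – IL-6-only wells as 100% reference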
# GAA850 FXN act – FXN promoter activators, primary screen, cell-based, luciferase luminescence, HEK293 lucGAA850; activation, % at 6 µM; 360,000 tested, 0.56% active; AID 540364, 2011; HEK293 lucGAA850 FXN promoter luciferase reporter, 24 h; percent of 10 µM SAHA response;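 active = activation above the average of all compounds screened plus 3 SD, cutoff fixed separately per campaign, cut at about 7.5% in these data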;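 also: 0% = DMSO wells and 100% = 10 µM SAHA wells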
# AHR activator – AHR activators, primary screen, cell-based, luminescence, luciferase reporter, human; Aryl hydrocarbon receptor (Homo sapiens), P35869; AHR-responsive luciferase reporter cells; activation, % at 5 µM; 320,000 tested, 2.5% active; in the data active = activation above about 47%;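 also: 0% = vehicle wells and 100% = reference agonist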
# Target sequence (P35869 whole entry, looked up): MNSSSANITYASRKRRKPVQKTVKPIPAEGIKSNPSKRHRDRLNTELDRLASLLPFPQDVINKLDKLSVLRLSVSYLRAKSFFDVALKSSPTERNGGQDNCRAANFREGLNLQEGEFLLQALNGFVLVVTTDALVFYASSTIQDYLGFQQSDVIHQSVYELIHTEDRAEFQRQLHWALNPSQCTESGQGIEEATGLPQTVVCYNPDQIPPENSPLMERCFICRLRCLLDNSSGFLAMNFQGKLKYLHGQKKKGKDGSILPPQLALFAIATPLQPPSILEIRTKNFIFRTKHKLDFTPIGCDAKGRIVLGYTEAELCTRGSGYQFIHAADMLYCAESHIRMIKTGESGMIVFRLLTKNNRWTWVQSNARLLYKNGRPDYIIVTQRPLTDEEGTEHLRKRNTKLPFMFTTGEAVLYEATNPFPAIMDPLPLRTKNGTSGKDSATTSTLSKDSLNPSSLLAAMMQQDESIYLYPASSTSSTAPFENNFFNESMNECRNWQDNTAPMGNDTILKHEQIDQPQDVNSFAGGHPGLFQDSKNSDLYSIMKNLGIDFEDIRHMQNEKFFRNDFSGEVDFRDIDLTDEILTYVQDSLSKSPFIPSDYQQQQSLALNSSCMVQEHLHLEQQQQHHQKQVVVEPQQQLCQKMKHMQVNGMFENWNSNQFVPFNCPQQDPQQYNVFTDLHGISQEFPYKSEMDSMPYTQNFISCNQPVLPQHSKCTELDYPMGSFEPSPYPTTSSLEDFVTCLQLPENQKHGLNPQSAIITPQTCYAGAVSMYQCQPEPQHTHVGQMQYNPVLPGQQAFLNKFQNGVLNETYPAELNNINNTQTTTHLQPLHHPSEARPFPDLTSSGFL
# The depositor's hits bear a star; · = not tested or not shown. Compounds with a hit are over-represented: about 3.3% of the library has one in this group of screens.
SMILES,ABCB6 inh 2,STAT3 activator,GAA850 FXN act,AHR activator
Cc1csc(CNc2ncnc3ccc(-c4ccoc4)cc23)c1,94.0,·,-4.8,2.2
Nc1nc(-c2ccc(Cl)cc2)nc(-c2ccc(Cl)cc2)n1,97.0,·,-0.6,69.5*
Cc1ccc(NC(=O)c2cc([N+](=O)[O-])ccc2NCc2cccnc2)cc1Cl,102.0,102.9,0.8,50.8*
O=C(CNC(=O)c1cccs1)c1ccc([N+](=O)[O-])cc1,103.0,102.4,6.7,77.8*
Nc1ccc2oc(-c3cccc4ccccc34)nc2c1,102.0,88.0,-13.6,53.2*
COC(=O)NNC(=O)COc1ccc(Cl)cc1,100.0,104.0,-1.1,-0.2
Cc1nc2ccccc2c(=O)n1NC(=O)c1ccc(C(C)(C)C)cc1,95.0,·,0.0,0.2
c1ccc2nc(-c3ccc4c(c3)OCO4)ccc2c1,103.0,82.7,2.4,64.9*
Cc1sc2ncnc(N3CCN(C(=O)c4ccco4)CC3)c2c1C,96.0,85.8,1.8,54.8*
COc1cc(OC)cc(C(=O)Nc2nc3ccccc3[nH]2)c1,99.0,99.5,7.0,39.4
Cc1ccc(/C=N/NC(=O)CNC(=O)Cc2ccccc2)o1,98.0,98.9,0.0,19.7
COc1ccccc1NC(=O)Nc1ccccc1Br,105.0,100.4,-1.9,31.9
Clc1ccc(-c2nc3n(n2)Cc2ccccc2-3)cc1,101.0,95.6,2.0,74.1*
O=C(c1ccc(Cl)cc1Cl)C1(n2cncn2)Oc2ccccc2C1O (stereo not given),98.0,117.3,3.2,65.7*
Cn1c(=O)c2c(nc(Oc3cccc(Br)c3)n2C)n(C)c1=O,103.0,·,1.4,47.9*
COc1ccc([C@@H]2[C@@H]3C(=O)N(C(C)(C)C)C(=O)[C@@H]3[C@]3(Cc4ccc(Cl)cc4)C(=O)N(c4cccc(C)c4)C(=O)N23)cc1,93.0,·,6.7,0.9
CC(=O)[C@H]1[C@H](c2cccc(Cl)c2)C(C#N)(C#N)[C@@H]2c3ccccc3C=CN21,·,102.4,·,101.3*
O=C1CCC(C(=O)OCC(=O)N2N=C3/C(=C/c4ccccc4)CCCC3C2c2ccccc2)N1 (stereo not given),103.0,96.2,-1.8,72.7*
COc1ccc(C(CNC(=O)C(C)Oc2ccc(Br)cc2)N2CCOCC2)cc1 (stereo not given),94.0,·,1.2,49.3*
COCCN1C(=O)c2ccccc2C(C(=O)NCCCN2CCCC2)C1c1c[nH]c2ccccc12 (stereo not given),·,96.5,·,3.7
Cc1ccc(N=Nc2c(N)n[nH]c2N)cc1,101.0,·,-0.5,6.3
COC(=O)c1ccc(N=Nc2c(C)[nH]n(-c3ccccc3)c2=O)cc1,99.0,·,0.9,78.2*
CNc1nc(OC)nc(N(C#N)CN2C(=O)c3ccccc3S2(=O)=O)n1,91.0,97.9,1.6,-1.9
COc1ccccc1NC(=O)c1cnc(Nc2ccccc2OC)c2ccccc12,98.0,99.1,0.6,73.2*
COc1ccc(C2NC(=O)c3ccccc3N2)cc1OC (stereo not given),121.0,96.2,4.5,47.5*
SMILES,ABCB6 inh 2,STAT3 activator,GAA850 FXN act,AHR activator
Nc1ncnc2c1ncn2[C@@H]1O[C@H](CNC(=O)[C@@H](N)Cc2ccc(C(F)(F)F)cc2)[C@@H](O)[C@H]1O,102.0,·,4.2,·
CCOc1cccc(/C=N/NC(=O)c2cc(C3CC3)[nH]n2)c1O,98.0,·,-4.5,53.5*
O=C(/C=C/c1ccco1)NC(=S)Nc1ccccc1N1CCCC1,104.0,125.8,2.2,65.1*
Cc1cc(C)c(O)c(-c2n[nH]c3c2C(c2cccc(O)c2)N(Cc2ccco2)C3=O)c1 (stereo not given),101.0,·,0.2,65.3*
CCc1ccc(NS(=O)(=O)c2ccc(OC)c(C)c2)cc1,106.0,100.4,2.5,1.9
CCOC(=O)NC1(C(F)(F)F)C(=O)N(Cc2ccccn2)C2=C1C(=O)CC(C)(C)C2 (stereo not given),80.0,111.4,1.7,-2.3
O=C(O)c1ccc2c(c1)C(=O)N([C@H](Cc1cccc3ccccc13)C(=O)O)C2=O,110.0,·,0.1,·
CCN(CC(=O)Nc1c(F)cccc1F)C(=O)C1CCN(S(=O)(=O)c2ccc(C)c(C)c2)CC1,96.0,·,0.8,-0.4
O=[N+]([O-])c1ccccc1COc1ccc(Cl)c2cccnc12,100.0,·,4.5,72.5*
COc1cccc(OCCCn2cc(/C=C3/C(=N)N4C=C(C)SC4=NC3=O)c3ccccc32)c1,109.0,92.3,-0.2,50.7*
COc1cccc(C(=O)N/N=c2\sc3ccccc3n2C)c1,95.0,93.8,0.9,72.5*
CSc1ccc(-c2nc3cnccn3c2Nc2ccc3c(c2)OCO3)cc1,98.0,87.5,3.1,188.4*
O=C(NNC1=C(C(=O)C(F)(F)F)CCC1)c1ccccc1Cl,100.0,90.4,2.7,2.8
O=C(/C=C/c1ccc(F)cc1)c1ccccc1Br,99.0,89.2,9.3*,-2.8
COc1cc([N+](=O)[O-])ccc1N/C=C/C(=O)c1cccs1,97.0,43.9,-2.5,51.0*
Cc1ccc(C)c(NC(=S)NNC(=O)c2csc(C(C)C)c2)c1,90.0,85.2,0.8,3.0
COc1ccc(CN2C[C@@H](CO)O[C@@H](n3cnc4c(N5CCN(c6ccccc6)CC5)ncnc43)C2)cc1,100.0,·,-2.6,·
CCOc1ccc(Nc2ncnc3ccc([N+](=O)[O-])cc23)cc1,90.0,88.9,-8.2,50.3*
O=C(N/N=C\c1ccncc1)c1ccccc1O,91.0,90.3,4.2,5.1
Cc1ccccc1-n1c(SC/C(O)=C(\C#N)c2nc3ccccc3[nH]2)nnc1-c1ccncc1,93.0,133.5*,-2.0,45.6
CS(=O)(=O)NCCCCCCNS(C)(=O)=O,101.0,102.2,1.0,0.7
Cc1[nH]n(-c2ccccc2)c(=O)c1N=Nc1ccc(F)cc1,96.0,·,1.3,65.4*
COCCNC(=S)N/N=C(\C)c1cc2ccccc2o1,70.0*,92.1,1.4,68.2*
O=[N+]([O-])c1ccc(Nc2c3ccccc3nc3ccccc23)cc1,97.0,107.9,5.0,·
COCCNC(=O)c1c(N)n(/N=C/c2ccc(F)cc2)c2nc3ccccc3nc12,96.0,·,-1.4,6.2
SMILES,ABCB6 inh 2,STAT3 activator,GAA850 FXN act,AHR activator
CCCN=C(Nc1ccc(Cl)cc1)c1cccnc1,98.0,101.8,1.1,118.1*
COc1ccccc1C(=O)NNC(=O)c1ccccc1,97.0,·,5.9,41.6
COc1ccc(Nc2cc(C)nc3ncnn23)cc1Cl,103.0,·,-0.1,67.6*
Cc1nnc(SCC2=C(C(=O)O)N3C(=O)C(NC(=O)Cn4nc(C(F)F)cc4C)C3SC2)s1 (stereo not given),93.0,105.5,-0.8,0.1
N#CC(=NCc1cccnc1)C1=C(O)c2ccccc2C1=O,99.0,·,0.1,6.4
CN(C)c1ccc(-c2noc(-c3ccccc3O)n2)cc1,88.0,67.8,0.5,13.0
CCN1CCN(c2ccc(NC(=O)CCc3c(C)nc4c(-c5ccc(F)cc5)c(C)nn4c3C)cc2)CC1,104.0,107.2,0.0,2.2
O=C(CCc1ccccc1)Nc1cc(S(=O)(=O)N2CCOCC2)ccc1N1CCCC1,102.0,·,1.2,·
CCCCOc1ccc(C(=O)NCC(=O)N2CC=C(c3ccccc3)CC2)cc1,99.0,·,1.0,0.8
Cc1ccc2nc(N/N=C/c3ccccc3F)nc(-c3ccccc3)c2c1,91.0,87.0,1.5,13.3
